Data taken from ChEMBL document CHEMBL4145546, “A multidisciplinary study of 3-(β-d-glucopyranosyl)-5-substituted-1,2,4-triazole derivatives as glycogen phosphorylase inhibitors: Computation, synthesis, crystallography and kinetics reveal new potent inhibitors” (Eur J Med Chem, 2018).
Active and inactive are the calls of the source. The rule behind the calls is not given here.

Biological target: T1, Glycogen phosphorylase, muscle form (Oryctolagus cuniculus) (UniProt P00489)
T1 sequence (whole entry): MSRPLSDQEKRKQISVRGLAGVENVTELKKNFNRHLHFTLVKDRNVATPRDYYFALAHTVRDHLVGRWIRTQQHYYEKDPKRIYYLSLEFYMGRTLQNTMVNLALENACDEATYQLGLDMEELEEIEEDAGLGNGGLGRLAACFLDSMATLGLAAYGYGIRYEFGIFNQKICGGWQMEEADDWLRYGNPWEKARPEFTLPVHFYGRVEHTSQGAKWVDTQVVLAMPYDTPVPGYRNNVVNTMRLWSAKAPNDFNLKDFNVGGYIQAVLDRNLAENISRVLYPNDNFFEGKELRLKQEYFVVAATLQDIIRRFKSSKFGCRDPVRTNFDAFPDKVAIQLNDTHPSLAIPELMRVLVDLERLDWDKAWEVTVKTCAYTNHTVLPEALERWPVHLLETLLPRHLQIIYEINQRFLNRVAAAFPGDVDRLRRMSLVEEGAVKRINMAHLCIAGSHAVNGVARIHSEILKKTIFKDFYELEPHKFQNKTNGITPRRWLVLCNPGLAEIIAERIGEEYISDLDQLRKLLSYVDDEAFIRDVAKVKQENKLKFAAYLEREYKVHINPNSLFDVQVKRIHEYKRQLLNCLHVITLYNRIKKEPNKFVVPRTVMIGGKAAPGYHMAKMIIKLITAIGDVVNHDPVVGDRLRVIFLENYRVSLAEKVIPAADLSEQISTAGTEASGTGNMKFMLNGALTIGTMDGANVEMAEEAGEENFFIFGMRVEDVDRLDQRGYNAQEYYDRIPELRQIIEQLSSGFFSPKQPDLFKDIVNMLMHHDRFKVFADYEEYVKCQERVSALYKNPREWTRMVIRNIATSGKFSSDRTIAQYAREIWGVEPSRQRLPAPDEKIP
Assay: Inhibition of rabbit muscle glycogen phosphorylase-b at 625 uM assessed as release of inorganic phosphate using glucose-1-phosphate as substrate in presence of AMP and glycogen by spectrophotometric method

| SMILES | inhibition |
| --- | --- |
| CN(C)/C=N/S(=O)(=O)c1ccc(-c2n[nH]c([C@@H]3O[C@H](CO)[C@@H](O)[C@H](O)[C@H]3O)n2)cc1 | inactive |

Biological target: T2, Glycogen phosphorylase, muscle form (Oryctolagus cuniculus, UniProt P00489)
T2 sequence (P00489 whole entry): T1 sequence (whole entry)
Assay: Inhibition of rabbit muscle glycogen phosphorylase-b assessed as release of inorganic phosphate using glucose-1-phosphate as substrate in presence of AMP and glycogen by spectrophotometric method
Method in brief: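 GPb was purified from rabbit skeletal muscle and used at 3 μg/mL at 30 °C, synthesis direction. Medium was 30 mM imidazole/HCl pH 6.8, 60 mM KCl, 0.6 mM EDTA, 0.6 mM DTT, 0.2% w/v glycogen and 1 mM AMP, with Glc-1-P and inhibitor varied. Initial rates came from pseudo-first-order constants of spectrophotometric phosphate release at five time points, fitted by non-linear regression.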

| SMILES | Ki [µM] |
| --- | --- |
| O=C(O)c1ccc2cc(-c3n[nH]c([C@@H]4O[C@H](CO)[C@@H](O)[C@H](O)[C@H]4O)n3)ccc2c1 | 5.05 |
| OC[C@H]1O[C@@H](c2nc(-c3ccc4cc5ccccc5cc4c3)n[nH]2)[C@H](O)[C@@H](O)[C@@H]1O | 20 |
| NS(=O)(=O)c1ccc(-c2n[nH]c([C@@H]3O[C@H](CO)[C@@H](O)[C@H](O)[C@H]3O)n2)cc1 | 98.2 |

Next, values leading:

| Ki [µM] | SMILES |
| --- | --- |
| 1.19 | OC[C@H]1O[C@@H](c2nc(-c3ccc4c(c3)Cc3ccccc3-4)n[nH]2)[C@H](O)[C@@H](O)[C@@H]1O |
| 11.5 | OC[C@H]1O[C@@H](c2nc(-c3cccc4ccccc34)n[nH]2)[C@H](O)[C@@H](O)[C@@H]1O |
| > 1500 | OC[C@H]1O[C@@H](c2nc(-c3ccc4ccc5cccc6ccc3c4c56)n[nH]2)[C@H](O)[C@@H](O)[C@@H]1O |
| 68.2 | OC[C@H]1O[C@@H](c2nc(-c3cccc(-c4ccccc4)c3)n[nH]2)[C@H](O)[C@@H](O)[C@@H]1O |
| 4.42 | O=C(O)c1ccc(-c2ccc(-c3n[nH]c([C@@H]4O[C@H](CO)[C@@H](O)[C@H](O)[C@H]4O)n3)cc2)cc1 |
| 2.38 | OC[C@H]1O[C@@H](c2nc(-c3ccc(-c4ccccc4)cc3)n[nH]2)[C@H](O)[C@@H](O)[C@@H]1O |

Biological target: T3, Glycogen phosphorylase, liver form (Homo sapiens, UniProt P06737)
T3 sequence (P06737 whole entry): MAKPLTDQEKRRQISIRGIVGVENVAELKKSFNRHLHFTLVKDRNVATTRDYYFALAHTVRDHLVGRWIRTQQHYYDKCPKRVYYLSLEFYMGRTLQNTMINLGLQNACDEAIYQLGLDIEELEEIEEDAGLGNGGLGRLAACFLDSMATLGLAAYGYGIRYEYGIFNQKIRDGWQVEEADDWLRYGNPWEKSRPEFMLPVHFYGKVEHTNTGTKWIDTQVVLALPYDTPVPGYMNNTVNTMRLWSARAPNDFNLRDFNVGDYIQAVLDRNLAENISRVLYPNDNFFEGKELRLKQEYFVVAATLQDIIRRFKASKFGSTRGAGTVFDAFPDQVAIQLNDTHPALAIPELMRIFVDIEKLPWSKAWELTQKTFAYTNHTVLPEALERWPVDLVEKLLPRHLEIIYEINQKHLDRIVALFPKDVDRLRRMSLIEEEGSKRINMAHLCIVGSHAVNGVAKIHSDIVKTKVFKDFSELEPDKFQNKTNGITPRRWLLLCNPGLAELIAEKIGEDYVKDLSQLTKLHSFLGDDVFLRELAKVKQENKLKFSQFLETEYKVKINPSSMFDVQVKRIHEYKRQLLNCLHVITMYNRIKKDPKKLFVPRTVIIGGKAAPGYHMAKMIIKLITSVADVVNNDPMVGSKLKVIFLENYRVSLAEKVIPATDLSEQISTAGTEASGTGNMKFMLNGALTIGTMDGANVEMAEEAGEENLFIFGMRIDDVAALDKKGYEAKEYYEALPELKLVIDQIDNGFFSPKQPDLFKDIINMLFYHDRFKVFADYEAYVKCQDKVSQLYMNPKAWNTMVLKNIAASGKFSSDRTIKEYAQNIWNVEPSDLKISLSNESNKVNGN
Assay: Inhibition of human liver glycogen phosphorylase-a assessed as release of inorganic phosphate using glucose-1-phosphate as substrate in presence of glycogen by spectrophotometric method
Method in brief: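 Human liver GPa (1 μg/mL) assayed at 30 °C toward glycogen synthesis in 30 mM imidazole/HCl pH 6.8 with 60 mM KCl, 0.6 mM EDTA, 0.6 mM DTT, 0.2% w/v glycogen, no AMP, and varied Glc-1-P and inhibitor. Orthophosphate release was read spectrophotometrically at five time points; kinetic parameters were fitted by non-linear regression.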

| SMILES | Ki [µM] |
| --- | --- |
| OC[C@H]1O[C@@H](c2nc(-c3ccc4c(c3)Cc3ccccc3-4)n[nH]2)[C@H](O)[C@@H](O)[C@@H]1O | 2.02 |
| OC[C@H]1O[C@@H](c2nc(-c3cccc4ccccc34)n[nH]2)[C@H](O)[C@@H](O)[C@@H]1O | 8.91 |
| O=C(O)c1ccc2cc(-c3n[nH]c([C@@H]4O[C@H](CO)[C@@H](O)[C@H](O)[C@H]4O)n3)ccc2c1 | 3.88 |
| O=C(O)c1ccc(-c2ccc(-c3n[nH]c([C@@H]4O[C@H](CO)[C@@H](O)[C@H](O)[C@H]4O)n3)cc2)cc1 | 2.67 |
| OC[C@H]1O[C@@H](c2nc(-c3ccc(-c4ccccc4)cc3)n[nH]2)[C@H](O)[C@@H](O)[C@@H]1O | 2.23 |

Biological target: not listed separately
Assay: Inhibition of glycogen phosphorylase (unknown origin)
Design: species or system Homo sapiens

| SMILES | Ki [µM] |
| --- | --- |
| OC[C@H]1O[C@H](O)[C@H](O)[C@@H](O)[C@@H]1O | […] |

Biological target: T2, Glycogen phosphorylase, muscle form
Assay: Inhibition of rabbit muscle glycogen phosphorylase-a assessed as release of inorganic phosphate using glucose-1-phosphate as substrate in presence of glycogen by spectrophotometric method
Method in brief: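 Rabbit muscle GPa was made by phosphorylating purified rabbit skeletal muscle GPb and used at 3 μg/mL, without AMP. Buffer was 30 mM imidazole/HCl pH 6.8 with 60 mM KCl, 0.6 mM EDTA, 0.6 mM DTT and 0.2% w/v glycogen, with varied Glc-1-P and inhibitor, at 30 °C. Phosphate release was measured spectrophotometrically at five intervals, and data were fitted non-linearly.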

| SMILES | Ki [µM] |
| --- | --- |
| OC[C@H]1O[C@@H](c2nc(-c3ccc4c(c3)Cc3ccccc3-4)n[nH]2)[C@H](O)[C@@H](O)[C@@H]1O | 0.84 |
| OC[C@H]1O[C@@H](c2nc(-c3cccc4ccccc34)n[nH]2)[C@H](O)[C@@H](O)[C@@H]1O | 3.38 |
| O=C(O)c1ccc2cc(-c3n[nH]c([C@@H]4O[C@H](CO)[C@@H](O)[C@H](O)[C@H]4O)n3)ccc2c1 | 0.78 |
| O=C(O)c1ccc(-c2ccc(-c3n[nH]c([C@@H]4O[C@H](CO)[C@@H](O)[C@H](O)[C@H]4O)n3)cc2)cc1 | 0.98 |
| OC[C@H]1O[C@@H](c2nc(-c3ccc(-c4ccccc4)cc3)n[nH]2)[C@H](O)[C@@H](O)[C@@H]1O | 2.09 |
